Experimental data as given in ChEMBL document CHEMBL4152256, “Structure-activity relationship of new antimalarial 1-aryl-3-susbtituted propanol derivatives: Synthesis, preliminary toxicity profiling, parasite life cycle stage studies, target exploration, and targeted delivery” (Eur J Med Chem, 2018).

Experiments:
Plasmodium falciparum [1] = assay: Antiplasmodial activity against multidrug-resistant Plasmodium falciparum FCR-3 by [3H]-hypoxanthine incorporation assay; assay type: functional, organism-based, FCR-3/Gambia; details: Plasmodium falciparum, FCR-3/Gambia
Summary of the method: (§1)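 Blood-stage P. falciparum 3D7 and FCR-3 were tested by a modified [3H]-hypoxanthine incorporation assay. Chloroquine was the reference in all runs.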

Plasmodium falciparum [2] = assay: Antiplasmodial activity against chloroquine-sensitive Plasmodium falciparum 3D7 by [3H]-hypoxanthine incorporation assay; assay type: functional, organism-based; details: Plasmodium falciparum, 3D7; summary of the method: as §1
[3] = Cytotoxicity against human HepG2A16 cells by MTT assay; assay type: cell-based; details: HepG2A16 cells
Summary of the method: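 MTT viability assay on HepG2-A16 cells, giving CC50 values.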

[4] = Selectivity index, ratio of CC50 for human HepG2A16 cells by MTT assay to IC50 for multidrug-resistant Plasmodium falciparum FCR-3; assay type: toxicity; details: HepG2A16 cells, read-out: Ratio CC50/IC50
Summary of the method: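 HepG2-A16 human hepatoma cells were tested by MTT viability assay to give CC50. Blood-stage activity was measured against the multidrug-resistant P. falciparum FCR-3 strain by [3H]-hypoxanthine incorporation to give IC50. SI = CC50 HepG2 / FCR-3 IC50.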

[5] = Genotoxicity in Salmonella typhimurium TA1535 harboring pSK1002 assessed as survival at 0.125 mg/ml in absence of Sprague-Dawley rat liver S9 fraction after by SOS/umu assay relative to control; assay type: toxicity, organism-based; details: salmonella enterica subsp. enterica serovar typhimurium, read-out: Survival
[6] = Genotoxicity in Salmonella typhimurium TA1535 harboring pSK1002 assessed as umu gene induction at 0.125 mg/ml in absence of Sprague-Dawley rat liver S9 fraction after by SOS/umu assay relative to control; assay type: toxicity, organism-based; details: salmonella enterica subsp. enterica serovar typhimurium, read-out: FC
[7] = Genotoxicity in Salmonella typhimurium TA1535 harboring pSK1002 assessed as survival at 0.125 mg/ml in presence of Sprague-Dawley rat liver S9 fraction after by SOS/umu assay relative to control; assay type: toxicity, organism-based; details: salmonella enterica subsp. enterica serovar typhimurium, read-out: Survival
[8] = Genotoxicity in Salmonella typhimurium TA1535 harboring pSK1002 assessed as umu gene induction at 0.125 mg/ml in presence of Sprague-Dawley rat liver S9 fraction after by SOS/umu assay relative to control; assay type: toxicity, organism-based; details: salmonella enterica subsp. enterica serovar typhimurium, read-out: FC
[9] = Genotoxicity in Salmonella typhimurium TA1535 harboring pSK1002 assessed as survival at 0.063 mg/ml in absence of Sprague-Dawley rat liver S9 fraction after by SOS/umu assay relative to control; assay type: toxicity, organism-based; details: salmonella enterica subsp. enterica serovar typhimurium, read-out: Survival
[10] = Genotoxicity in Salmonella typhimurium TA1535 harboring pSK1002 assessed as umu gene induction at 0.063 mg/ml in absence of Sprague-Dawley rat liver S9 fraction after by SOS/umu assay relative to control; assay type: toxicity, organism-based; details: salmonella enterica subsp. enterica serovar typhimurium, read-out: FC
[11] = Genotoxicity in Salmonella typhimurium TA1535 harboring pSK1002 assessed as survival at 0.063 mg/ml in presence of Sprague-Dawley rat liver S9 fraction after by SOS/umu assay relative to control; assay type: toxicity, organism-based; details: salmonella enterica subsp. enterica serovar typhimurium, read-out: Survival
[12] = Genotoxicity in Salmonella typhimurium TA1535 harboring pSK1002 assessed as umu gene induction at 0.063 mg/ml in presence of Sprague-Dawley rat liver S9 fraction after by SOS/umu assay relative to control; assay type: toxicity, organism-based; details: salmonella enterica subsp. enterica serovar typhimurium, read-out: FC
[13] = Genotoxicity in Salmonella typhimurium TA1535 harboring pSK1002 assessed as umu gene induction at 0.031 mg/ml in absence of Sprague-Dawley rat liver S9 fraction after by SOS/umu assay relative to control; assay type: toxicity, organism-based; details: salmonella enterica subsp. enterica serovar typhimurium, read-out: FC
[14] = Genotoxicity in Salmonella typhimurium TA1535 harboring pSK1002 assessed as survival at 0.031 mg/ml in presence of Sprague-Dawley rat liver S9 fraction after by SOS/umu assay relative to control; assay type: toxicity, organism-based; details: salmonella enterica subsp. enterica serovar typhimurium, read-out: Survival
[15] = Genotoxicity in Salmonella typhimurium TA1535 harboring pSK1002 assessed as umu gene induction at 0.031 mg/ml in presence of Sprague-Dawley rat liver S9 fraction after by SOS/umu assay relative to control; assay type: toxicity, organism-based; details: salmonella enterica subsp. enterica serovar typhimurium, read-out: FC
[16] = Genotoxicity in Salmonella typhimurium TA1535 harboring pSK1002 assessed as umu gene induction at 0.016 mg/ml in absence of Sprague-Dawley rat liver S9 fraction after by SOS/umu assay relative to control; assay type: toxicity, organism-based; details: salmonella enterica subsp. enterica serovar typhimurium, read-out: FC
[17] = Genotoxicity in Salmonella typhimurium TA1535 harboring pSK1002 assessed as umu gene induction at 0.016 mg/ml in presence of Sprague-Dawley rat liver S9 fraction after by SOS/umu assay relative to control; assay type: toxicity, organism-based; details: salmonella enterica subsp. enterica serovar typhimurium, read-out: FC
[18] = Genotoxicity in Salmonella typhimurium TA1535 harboring pSK1002 assessed as survival at 0.008 mg/ml in absence of Sprague-Dawley rat liver S9 fraction after by SOS/umu assay relative to control; assay type: toxicity, organism-based; details: salmonella enterica subsp. enterica serovar typhimurium, read-out: Survival
[19] = Genotoxicity in Salmonella typhimurium TA1535 harboring pSK1002 assessed as umu gene induction at 0.008 mg/ml in absence of Sprague-Dawley rat liver S9 fraction after by SOS/umu assay relative to control; assay type: toxicity, organism-based; details: salmonella enterica subsp. enterica serovar typhimurium, read-out: FC
[20] = Genotoxicity in Salmonella typhimurium TA1535 harboring pSK1002 assessed as survival at 0.008 mg/ml in presence of Sprague-Dawley rat liver S9 fraction after by SOS/umu assay relative to control; assay type: toxicity, organism-based; details: salmonella enterica subsp. enterica serovar typhimurium, read-out: Survival
[21] = Genotoxicity in Salmonella typhimurium TA1535 harboring pSK1002 assessed as umu gene induction at 0.008 mg/ml in presence of Sprague-Dawley rat liver S9 fraction after by SOS/umu assay relative to control; assay type: toxicity, organism-based; details: salmonella enterica subsp. enterica serovar typhimurium, read-out: FC
[22] = Genotoxicity in Salmonella typhimurium TA1535 harboring pSK1002 assessed as survival at 0.004 mg/ml in absence of Sprague-Dawley rat liver S9 fraction after by SOS/umu assay relative to control; assay type: toxicity, organism-based; details: salmonella enterica subsp. enterica serovar typhimurium, read-out: Survival
[23] = Genotoxicity in Salmonella typhimurium TA1535 harboring pSK1002 assessed as umu gene induction at 0.004 mg/ml in absence of Sprague-Dawley rat liver S9 fraction after by SOS/umu assay relative to control; assay type: toxicity, organism-based; details: salmonella enterica subsp. enterica serovar typhimurium, read-out: FC
[24] = Genotoxicity in Salmonella typhimurium TA1535 harboring pSK1002 assessed as survival at 0.002 mg/ml in absence of Sprague-Dawley rat liver S9 fraction after by SOS/umu assay relative to control; assay type: toxicity, organism-based; details: salmonella enterica subsp. enterica serovar typhimurium, read-out: Survival
[25] = Genotoxicity in Salmonella typhimurium TA1535 harboring pSK1002 assessed as umu gene induction at 0.002 mg/ml in absence of Sprague-Dawley rat liver S9 fraction after by SOS/umu assay relative to control; assay type: toxicity, organism-based; details: salmonella enterica subsp. enterica serovar typhimurium, read-out: FC
[26] = Genotoxicity in Salmonella typhimurium TA1535 harboring pSK1002 assessed as umu gene induction at 0.002 mg/ml in presence of Sprague-Dawley rat liver S9 fraction after by SOS/umu assay relative to control; assay type: toxicity, organism-based; details: salmonella enterica subsp. enterica serovar typhimurium, read-out: FC
[27] = Genotoxicity in Salmonella typhimurium TA1535 harboring pSK1002 assessed as umu gene induction at 0.001 mg/ml in absence of Sprague-Dawley rat liver S9 fraction after by SOS/umu assay relative to control; assay type: toxicity, organism-based; details: salmonella enterica subsp. enterica serovar typhimurium, read-out: FC
[28] = Genotoxicity in Salmonella typhimurium TA1535 harboring pSK1002 assessed as survival at 0.001 mg/ml in presence of Sprague-Dawley rat liver S9 fraction after by SOS/umu assay relative to control; assay type: toxicity, organism-based; details: salmonella enterica subsp. enterica serovar typhimurium, read-out: Survival
[29] = Genotoxicity in Salmonella typhimurium TA1535 harboring pSK1002 assessed as umu gene induction at 0.001 mg/ml in presence of Sprague-Dawley rat liver S9 fraction after by SOS/umu assay relative to control; assay type: toxicity, organism-based; details: salmonella enterica subsp. enterica serovar typhimurium, read-out: FC

SMILES | IC50 (Plasmodium falciparum [1]) [nM] | IC50 (Plasmodium falciparum [2]) [nM] | CC50 [3] [nM] | selectivity ratio [4] | viability at 0.125 mg/ml [5] [%] | fold induction at 0.125 mg/ml [6] | viability at 0.125 mg/ml [7] [%] | fold induction at 0.125 mg/ml [8] | viability at 0.063 mg/ml [9] [%] | fold induction at 0.063 mg/ml [10] | viability at 0.063 mg/ml [11] [%] | fold induction at 0.063 mg/ml [12] | fold induction at 0.031 mg/ml [13] | fold induction at 0.016 mg/ml [16] | fold induction at 0.016 mg/ml [17] | viability at 0.008 mg/ml [18] [%] | fold induction at 0.008 mg/ml [19] | viability at 0.008 mg/ml [20] [%] | fold induction at 0.008 mg/ml [21] | viability at 0.004 mg/ml [22] [%] | also measured
COc1ccccc1C1=CCN(CCC(O)c2ccc(F)cc2)CC1 (centres undefined) | 1320 | 2820 | 67000 | 51 | 107 | 1 | 88.5 | 1 | 101 | 0.9 | 91 | 0.9 | 1 | 1 | 1.2 | 111 | 1 | 88.3 | 1 | 104 | viability at 0.031 mg/ml [14]: 81.8%; fold induction at 0.031 mg/ml [15]: 1; fold induction at 0.004 mg/ml [23]: 1.1; viability at 0.002 mg/ml [24]: 103%; fold induction at 0.002 mg/ml [25]: 1.1; fold induction at 0.002 mg/ml [26]: 1.1; fold induction at 0.001 mg/ml [27]: 1; viability at 0.001 mg/ml [28]: 103%; fold induction at 0.001 mg/ml [29]: 1.2
COc1ccccc1N1CCN(CCC(O)c2ccc(F)c3ccccc23)CC1 (centres undefined) | 220 | 70 | 30400 | 138 | 55.9 | 0.9 | 84.4 | 0.7 | 61.5 | 0.9 | 88.4 | 0.7 | 1.3 | 1.3 | 1 | 67.1 | 1.3 | 99.1 | 1 | 66.5 | viability at 0.031 mg/ml [14]: 129%; fold induction at 0.031 mg/ml [15]: 0.6; fold induction at 0.004 mg/ml [23]: 1.1; viability at 0.002 mg/ml [24]: 65.2%; fold induction at 0.002 mg/ml [25]: 1.5; fold induction at 0.002 mg/ml [26]: 1; fold induction at 0.001 mg/ml [27]: 1.3; viability at 0.001 mg/ml [28]: 112%; fold induction at 0.001 mg/ml [29]: 0.9
Nc1ccc(N2CCC(NCCC(O)c3ccc(F)c4ccccc34)CC2)c(C(F)(F)F)c1 (centres undefined) | 80 | 140 | 11000 | 137 | 32.4 | 0.4 | 107 | 0.1 | 27.7 | 0.6 | 55.7 | 0.4 | 0.7 | 0.8 | 1.4 | 27.7 | 1 | 104 | 1.1 | 38.7 | viability at 0.031 mg/ml [14]: 39.1%; fold induction at 0.031 mg/ml [15]: 1; fold induction at 0.004 mg/ml [23]: 0.8; viability at 0.002 mg/ml [24]: 150%; fold induction at 0.002 mg/ml [25]: 0.7; fold induction at 0.002 mg/ml [26]: 1.4; fold induction at 0.001 mg/ml [27]: 1.1; viability at 0.001 mg/ml [28]: 119%; fold induction at 0.001 mg/ml [29]: 0.6
N#Cc1ccc(N2CCC(NCCC(O)c3ccc(F)c4ccccc34)CC2)c(Cl)c1 (centres undefined) | 90 | 150 | 7950 | 88 | 79.8 | 0.1 | 134 | 0.1 | 55.4 | 0.3 | 82.8 | 0.2 | 0.5 | 0.6 | 0.6 | 33.7 | 0.8 | 35.1 | 1.1 | 32.2 | fold induction at 0.004 mg/ml [23]: 1; viability at 0.002 mg/ml [24]: 117%; fold induction at 0.002 mg/ml [25]: 1; fold induction at 0.002 mg/ml [26]: 0.8; fold induction at 0.001 mg/ml [27]: 1; viability at 0.001 mg/ml [28]: 154%; fold induction at 0.001 mg/ml [29]: 0.9
